ChEMBL document CHEMBL1147769 (Bioorg Med Chem Lett, 2006)
pIC50: −log10 of the molar value. Starred links: 1 amine or outer side, 2 acyl side, 3 side chain; linkers in the order of their positions; H or OH if unused. Positions of bridges follow the written chain, without caps; N, C: chain ends. Non-standard residues stand in square brackets, D forms with d. Residues, ends and D or L forms follow the SMILES beside them. Chains are numbered I, II in the order given. NHNH = N(N[*:2])[*:1]

Columns and labels:
[1] = biological target: T1, Delta-type opioid receptor (Homo sapiens, UniProt P41143); test: Displacement of [3H]DPDPE from delta opioid receptor
Summary of the method: (§1)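 Competition binding on membranes from transfected cells stably expressing the mu or delta opioid receptor. Radioligands were [3H]DAMGO for mu and [3H]DPDPE for delta.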

Mu-type opioid receptor [2] = biological target: Mu-type opioid receptor (Homo sapiens, UniProt P35372); test: Displacement of [3H]DAMGO from mu opioid receptor; summary of the method: as §1
[3] = biological target: T1, Delta-type opioid receptor; test: Agonistic efficacy at human delta opioid receptor by [35S]GTP-gammaS binding assay; assay type: functional
Summary of the method: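 Cells expressing human DOR (delta) or rat MOR (mu) incubated with increasing test-compound concentrations and 0.1 nM [35S]GTP-gamma-S in assay buffer, duplicates, 90 min at 30 °C. Stopped by vacuum filtration through GF/B filters pretreated with assay buffer, then four washes with ice-cold 15 mM Tris/120 mM NaCl pH 7.4. Bound radioactivity counted by liquid scintillation after overnight extraction; Emax read as agonist-stimulated binding.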

Mu-type opioid receptor [4] = biological target: Mu-type opioid receptor (Rattus norvegicus, UniProt P33535); test: Agonistic efficacy at rat mu opioid receptor by [35S]GTPgammaS binding assay
[5] = biological target: Delta-type opioid receptor (Mus musculus, UniProt P32300); test: Activity at delta opioid receptor in mouse vas deferens; assay type: functional, tissue-based
Summary of the method: (§2)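 Isolated tissue bioassays, mouse vas deferens for delta and guinea pig ileum LMMP for mu. Data fitted to the Hill equation by computerized non-linear least squares, giving IC50, relative potency and their standard errors. IC50 is the mean of at least four experiments.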

Mu-type opioid receptor [6] = biological target: Mu-type opioid receptor (Cavia porcellus, UniProt P97266); test: Activity at mu opioid receptor in longitudinal muscle myenteric plexus from guinea pig ileum; assay type: functional, tissue-based; summary of the method: as §2
Sequence of Mu-type opioid receptor (Cavia porcellus, UniProt P97266) (P97266 whole entry): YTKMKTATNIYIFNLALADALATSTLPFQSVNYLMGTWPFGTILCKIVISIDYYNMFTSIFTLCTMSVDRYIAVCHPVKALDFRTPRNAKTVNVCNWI

T1 sequence (P41143 whole entry): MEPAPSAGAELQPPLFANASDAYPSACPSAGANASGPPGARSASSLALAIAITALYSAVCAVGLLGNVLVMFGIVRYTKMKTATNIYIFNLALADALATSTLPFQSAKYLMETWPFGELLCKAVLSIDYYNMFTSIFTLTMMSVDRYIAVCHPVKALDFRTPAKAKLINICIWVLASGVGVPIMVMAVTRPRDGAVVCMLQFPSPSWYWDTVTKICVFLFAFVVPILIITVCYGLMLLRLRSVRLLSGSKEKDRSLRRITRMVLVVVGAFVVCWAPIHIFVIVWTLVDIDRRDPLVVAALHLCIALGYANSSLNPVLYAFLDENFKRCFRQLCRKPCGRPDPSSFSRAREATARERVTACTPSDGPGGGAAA
Sequence of Mu-type opioid receptor (Rattus norvegicus, UniProt P33535) (P33535 whole entry): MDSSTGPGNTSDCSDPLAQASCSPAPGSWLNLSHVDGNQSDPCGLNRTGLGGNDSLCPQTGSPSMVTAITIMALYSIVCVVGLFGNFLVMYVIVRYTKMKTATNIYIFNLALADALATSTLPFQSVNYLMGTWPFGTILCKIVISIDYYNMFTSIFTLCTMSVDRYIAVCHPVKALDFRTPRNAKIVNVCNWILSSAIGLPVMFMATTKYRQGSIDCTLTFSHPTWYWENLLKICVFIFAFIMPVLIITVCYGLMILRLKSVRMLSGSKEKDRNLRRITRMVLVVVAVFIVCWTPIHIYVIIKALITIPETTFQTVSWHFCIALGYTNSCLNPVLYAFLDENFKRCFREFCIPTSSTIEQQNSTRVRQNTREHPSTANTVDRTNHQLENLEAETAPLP
Sequence of Mu-type opioid receptor (Homo sapiens, UniProt P35372) (P35372 whole entry): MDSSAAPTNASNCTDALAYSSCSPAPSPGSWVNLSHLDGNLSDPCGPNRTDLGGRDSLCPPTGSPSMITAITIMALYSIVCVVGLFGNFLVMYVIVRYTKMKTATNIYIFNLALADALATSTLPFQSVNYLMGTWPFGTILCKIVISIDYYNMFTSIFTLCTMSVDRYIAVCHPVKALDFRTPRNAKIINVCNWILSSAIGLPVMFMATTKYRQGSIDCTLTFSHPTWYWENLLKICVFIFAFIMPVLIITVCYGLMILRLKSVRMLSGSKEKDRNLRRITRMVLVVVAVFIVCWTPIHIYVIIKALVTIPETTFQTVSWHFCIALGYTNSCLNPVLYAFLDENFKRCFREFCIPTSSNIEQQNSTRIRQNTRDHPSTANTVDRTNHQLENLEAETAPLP
Sequence of Delta-type opioid receptor (Mus musculus, UniProt P32300) (P32300 whole entry): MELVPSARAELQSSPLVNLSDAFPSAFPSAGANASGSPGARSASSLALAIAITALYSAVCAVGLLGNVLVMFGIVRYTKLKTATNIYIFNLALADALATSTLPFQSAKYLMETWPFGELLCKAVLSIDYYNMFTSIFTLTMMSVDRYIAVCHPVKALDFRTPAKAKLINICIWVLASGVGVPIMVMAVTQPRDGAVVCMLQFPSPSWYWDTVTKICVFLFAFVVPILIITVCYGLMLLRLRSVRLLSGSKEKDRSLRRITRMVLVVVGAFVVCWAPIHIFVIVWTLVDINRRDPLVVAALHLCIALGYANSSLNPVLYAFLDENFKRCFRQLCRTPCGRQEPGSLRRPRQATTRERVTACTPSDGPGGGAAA

Structure (SMILES)	pIC50 [1]	pIC50 (Mu-type opioid receptor [2])	Emax [3] [%]	pIC50 [3]	pIC50 (Mu-type opioid receptor [4])	pIC50 [5]	pIC50 (Mu-type opioid receptor [6])
N[C@@H](Cc1ccc(O)cc1)C(=O)N[C@H]1CSSC[C@H](NC(=O)[C@@H](N)Cc2ccc(O)cc2)C(=O)NCC(=O)N[C@@H](Cc2ccccc2)C(=O)NNC(=O)[C@H](Cc2ccccc2)NC(=O)CNC1=O (I: H-YCGF / II: H-YCGF; disulfide I:2-II:2; linker I:C-II:C via NHNH)	7.28	6.89	58	6.59	6.92	6.24	6.38
N[C@@H](Cc1ccc(O)cc1)C(=O)N[C@@H]1CSSC[C@@H](NC(=O)[C@@H](N)Cc2ccc(O)cc2)C(=O)NCC(=O)N[C@@H](Cc2ccccc2)C(=O)NNC(=O)[C@H](Cc2ccccc2)NC(=O)CNC1=O (I: H-Y[dC]GF / II: H-Y[dC]GF; disulfide I:2-II:2; linker I:C-II:C via NHNH)	9.06	9.22	100	9.06	9.70	8.00	7.60
C[C@@H](NC(=O)[C@@H](N)Cc1ccc(O)cc1)C(=O)NCC(=O)N[C@@H](Cc1ccccc1)C(=O)NNC(=O)[C@H](Cc1ccccc1)NC(=O)CNC(=O)[C@@H](C)NC(=O)[C@@H](N)Cc1ccc(O)cc1 [BIPHALIN]	–	–	27	–	8.22	–	–
